Molecules are shown by their SMILES.

The source of these data is ChEMBL document CHEMBL4513216, “Probing the Open Global Health Chemical Diversity Library for Multistage-Active Starting Points for Next-Generation Antimalarials” (ACS Infect Dis, 2020).

The data set is described as follows: Toxicity liver stage against HepG2, at 10uM. Further details: test concentration 10 uM, cell line HepG2-A16-CD81EGFP. The following applies: human, HepG2-A16-CD81EGFP cells; read-out: INHIBITION
Format: cell-based. Summed up: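 Uninfected HepG2-A16-CD81EGFP cells, 3 × 10^3 per well, 1536-well, plated on prespotted compound at 10 μM final, parasite-free screening media added to match infected plates; puromycin 10 μM positive, DMSO 0.5% negative; run in parallel with 48 h PbLuc assay at 37 °C, 5% CO2; viability by CellTiter-Glo luminescence, normalized to controls.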
For `Cc1noc2ncnc(N(C)Cc3ccco3)c12`, the cytotoxicity at 10 µM amounted to 2.57%.

With `CN(C)CCCn1cnc2cc(NC(=O)c3n[nH]c4c3CCC4)ccc21`, the cytotoxicity at 10 µM is -5.3%.

For `O=C(NCC(O)(c1ccco1)C1CC1)c1ccccc1F` (centres undefined), the cytotoxicity at 10 µM is -1.16%.

As for `COc1ccccc1OCC(=O)NCC(C)(O)c1ccccc1` (centres undefined), the cytotoxicity at 10 µM is -5.37%.

With `c1cnc(N2C[C@H]3CCC[C@@H](CN4CCCC4)[C@H]3C2)nc1`, the cytotoxicity at 10 µM is -4.22%.

Regarding `CC(=O)N1CCCC2(C1)CN(C(=O)C1CCCCC1)CCO2` (centres undefined), the cytotoxicity at 10 µM was 2.08%.

Take `CC(=O)N1CCC2(C1)CN(C(=O)C1CCOC1)C2` (centres undefined): the cytotoxicity at 10 µM came out at 4.88%.

Regarding `CC(C)NC(=O)C1CN(C(=O)Cc2cccc(F)c2)CC12CCOCC2` (centres undefined), the cytotoxicity at 10 µM is 4.58%.

For the compound `Cc1cccc(CN2CCC3(CCCN(C(=O)CN(C)C)C3)C2=O)n1` (centres undefined), the cytotoxicity at 10 µM was -3.49%.

Take `O=c1[nH]nc2nc(N3CCSCC3)ccn12`: the cytotoxicity at 10 µM is -13.5%.

Regarding `O=C(Cn1ccc2c(Cl)cccc21)N1CCC2(CC1)OCCO2`, the cytotoxicity at 10 µM worked out at 14.2%.

For the compound `O=C1CC2(CCN(c3nncs3)C2)CN1c1ccccc1` (centres undefined), the cytotoxicity at 10 µM was -8.25%.

Take `CC(C)CC(=O)N1CC[C@@H]2[C@H](CC1)N(S(C)(=O)=O)CCS2(=O)=O`: the cytotoxicity at 10 µM was -11.4%.

Take `O=C(NCC1CC1)C1CN(C(=O)c2cccs2)CC12CCOCC2` (centres undefined): the cytotoxicity at 10 µM was -14%.

Consider `Cc1nn(CC(=O)N2CCN(c3ccccc3F)CC2)c(C)c1Cl`, for which the cytotoxicity at 10 µM was -12.6%.

As to `Cc1noc(C)c1C(=O)N1CCC2(CCc3ccccc3C(=O)N2)C1` (centres undefined), the cytotoxicity at 10 µM was found to be 1.75%.

For the compound `Cc1cc2ccncc2n1CC1(O)CCN(C(=O)c2cccnc2)CC1`, the cytotoxicity at 10 µM amounted to 4.18%.

Regarding `O=C(CC1CCN(c2cccnn2)CC1)NCCO`, the cytotoxicity at 10 µM worked out at 0.308%.

As to `CC(=O)N1CCCC1c1nc(C)c2c(n1)N(Cc1ccccn1)CCC2` (centres undefined), the cytotoxicity at 10 µM came out at 0.711%.

`CCCC(=O)N1CCCC(c2ccccn2)C1` (centres undefined): the cytotoxicity at 10 µM is 0.0858%.

In the case of `Cc1cnc(-c2nc(O)c3c(n2)CN(C(=O)C2CC2)CC3)cn1`, the cytotoxicity at 10 µM is -6.74%.

Regarding `Cc1cc(N2CCCC2c2nc(C)cc(CCC(=O)O)n2)ncn1` (centres undefined), the cytotoxicity at 10 µM was -17.1%.

As for `COCC(=O)N1CCC(c2cc(C(F)(F)F)c3c(C)noc3n2)CC1`, the cytotoxicity at 10 µM was -28%.

As to `O=C(N[C@@H]1CC[C@@H](n2ccnc2)[C@@H]1O)c1cc2c(s1)CCC2`, the cytotoxicity at 10 µM was -12.7%.

On to `Cc1cc(-c2cnn(CCNC(=O)c3cnn(C)c3)c2C2CC2)on1`, for which the cytotoxicity at 10 µM is -5.58%.

Turning to `Cc1ccc(S(=O)(=O)N2CCC(O)(CN(C)C)C2)cc1` (centres undefined), the cytotoxicity at 10 µM is -7.02%.

As to `Cc1ccc(O)c(CNc2cccc(OCCF)c2)n1`, the cytotoxicity at 10 µM is -3.09%.

On to `Cc1ccc(CN(CCN(C)C)C(=O)Cc2cn3ccccc3n2)o1`, for which the cytotoxicity at 10 µM is -5.1%.

As to `Cc1nnc(CN(C)CC(=O)NC(C)(C)c2ccc(F)cc2)n1C`, the cytotoxicity at 10 µM is -4.25%.

For the compound `CC(NC(=O)CCn1cccn1)c1ccc(-n2ccnn2)cc1` (centres undefined), the cytotoxicity at 10 µM is -1.99%.

Regarding `CC(C)Oc1ccc(CN)c(C(F)(F)F)c1`, the cytotoxicity at 10 µM came out at 0.71%.

With `CCn1nc(C)cc1C(=O)OCC1CC(=O)N(Cc2ccccc2)C1` (centres undefined), the cytotoxicity at 10 µM came to 6.68%.

For `Cc1ncccc1C(=O)NCC(C)Oc1ccc(F)cc1` (centres undefined), the cytotoxicity at 10 µM was -4.08%.

Regarding `N#Cc1ccc(N2CCCN(CCCn3cncn3)CC2)cc1`, the cytotoxicity at 10 µM is -8.9%.

For `COc1ccc(CNCC2CN(C3CC3)CCO2)cc1C` (centres undefined), the cytotoxicity at 10 µM is -8.01%.

As for `COc1ccc(-c2nnc(CN3CCNC(=O)C3)o2)cc1`, the cytotoxicity at 10 µM was -2.27%.

As to `Cc1cc(C)n(C2CN(Cc3noc(C4CC4)n3)C2)n1`, the cytotoxicity at 10 µM was 0.738%.

Consider `COc1ccc(C(=O)Nc2c(C)nn(C(C)C)c2C)cc1`, for which the cytotoxicity at 10 µM is -3.13%.

Turning to `Cc1ccc(NC(=O)c2ccc(CC3CC(=O)NC3=O)cc2)cc1O` (centres undefined), the cytotoxicity at 10 µM amounted to 4.99%.

As to `CC(CC#N)N1CCN(C(=O)OC(C)(C)C)CC1` (centres undefined), the cytotoxicity at 10 µM was -2.72%.

For `O=C(Nc1cn[nH]c1)N(CCCO)C1CCc2ccccc21` (centres undefined), the cytotoxicity at 10 µM is -1.74%.

For `COC(=O)NCCCC(=O)NC1(c2cccc(Cl)c2)CC1`, the cytotoxicity at 10 µM was -2.56%.

Turning to `CCN1CCOC(CNc2nccc(C(F)(F)F)n2)C1` (centres undefined), the cytotoxicity at 10 µM worked out at 5.31%.

As to `Cn1cc(CCCNC(=O)NCC(O)c2ccsc2)cn1` (centres undefined), the cytotoxicity at 10 µM is -5.4%.

`COCCCNC(=O)NCc1ccc(N2CCOC(C)C2)nc1` (centres undefined): the cytotoxicity at 10 µM was -5.82%.

As to `CN(CCN1CCOC1=O)CC(=O)Nc1cc(F)cc(F)c1`, the cytotoxicity at 10 µM is -49.5%.

Consider `Cc1nn(C)c(Cl)c1CN1CCN(c2nccs2)C(C)C1` (centres undefined), for which the cytotoxicity at 10 µM was -27.1%.

On to `CC(NC(=O)N1CCN(c2cccs2)CC1)c1ccncc1` (centres undefined), for which the cytotoxicity at 10 µM was determined as 15.8%.

Regarding `CN1CCN(Cc2cccc(NCc3cc[nH]n3)c2)CC1`, the cytotoxicity at 10 µM turned out to be 11.2%.

Take `OC(CN1CCCc2ccc(F)cc21)Cn1cccn1` (centres undefined): the cytotoxicity at 10 µM is 5.95%.

`Cc1ccccc1C(=O)CN1C(=O)c2ccccc2CS1(=O)=O`: the cytotoxicity at 10 µM is -10.1%.

As to `CCc1cnc(CN(C)C2CCN(CCc3ccccn3)C2)o1` (centres undefined), the cytotoxicity at 10 µM is -14.2%.

As to `CC(=O)Nc1nc2c(s1)C1(CCN(C)CC1)Nc1ccccc1S2`, the cytotoxicity at 10 µM is -14.5%.

For the compound `CC1(C)CNC(=O)c2nc(-c3nnn[nH]3)[nH]c2C1`, the cytotoxicity at 10 µM was -5.69%.

In the case of `Cc1ccccc1C(CC(=O)NCc1nnc(N)s1)c1ccccc1` (centres undefined), the cytotoxicity at 10 µM is 13.6%.

Consider `O=C1CC(NCc2ccc(Cl)s2)CN1Cc1cccc(F)c1` (centres undefined), for which the cytotoxicity at 10 µM was -0.73%.

With `Cc1nc2c(c(N3CCC4(CCCNC4=O)C3)n1)CCC2` (centres undefined), the cytotoxicity at 10 µM is -12.8%.

As for `CCc1noc(C)c1C(=O)N1CCC2(CCCN(CC(C)(C)C)C2=O)C1` (centres undefined), the cytotoxicity at 10 µM was determined as 3.75%.

Regarding `Cc1cccnc1CNCC1(O)CCCN(CC2CCC2)C1=O` (centres undefined), the cytotoxicity at 10 µM is -5.51%.

With `COc1ccc(CCN(C)C(=O)CN2C(=O)OC[C@@H]2C(C)C)cc1OC`, the cytotoxicity at 10 µM is -11%.

As for `CCc1cc(CN(C)C(=O)CN2CC(c3ccccc3)CC2=O)on1` (centres undefined), the cytotoxicity at 10 µM is -4.81%.

As for `Cc1nsc(NC(=O)N2CCCC2C)n1` (centres undefined), the cytotoxicity at 10 µM is -38.7%.

Consider `CCc1nc2c(N3CCC4(CC3)CNC(=O)C4)ncnc2o1`, for which the cytotoxicity at 10 µM was -2%.

Turning to `CN(C)Cc1nnc(C2CCN(c3nccc(N)n3)CC2)n1C1CC1`, the cytotoxicity at 10 µM was -1.99%.

On to `CCCn1c(C)c(CC(=O)NC)c2c1CC(C)(C)CC2=O`, for which the cytotoxicity at 10 µM was -6.05%.

Take `CC(C)N1CCC(NCc2cccnc2N(C)C)CC1`: the cytotoxicity at 10 µM was found to be 21%.

Take `CCC1CN(C(=O)c2ccccc2N2CCCC2)CCN1C(C)C` (centres undefined): the cytotoxicity at 10 µM is -9.78%.

With `CCc1csc(C2CCCN(C(=O)c3cnc[nH]3)C2)n1` (centres undefined), the cytotoxicity at 10 µM was 1.78%.

As for `CCOc1ccc(Cl)c(C(=O)N2CCN(c3ccncc3)CC2)n1`, the cytotoxicity at 10 µM was -5.44%.

Consider `CC(Cn1cccn1)NCCCc1nc(-c2cccs2)no1` (centres undefined), for which the cytotoxicity at 10 µM is -9.8%.

Take `CC(C(=O)N1CCCN(c2ccc(C#N)cc2)CC1)n1cccn1` (centres undefined): the cytotoxicity at 10 µM is -3.02%.

Turning to `Cc1ncsc1C(=O)NCCNC(=O)c1cccs1`, the cytotoxicity at 10 µM was -8.83%.

Consider `Cc1noc(C2CCCN(C(=O)CCNc3ncccn3)C2)n1` (centres undefined), for which the cytotoxicity at 10 µM is -8.27%.

With `CC(C)Cc1nc(CN2CCCC2Cn2cncn2)no1` (centres undefined), the cytotoxicity at 10 µM was -8.66%.

As to `CCN(CC1COc2ccccc2O1)C(=O)NCCCn1cncn1` (centres undefined), the cytotoxicity at 10 µM is -9.27%.

Take `CCc1nc(C2CCCN2CCCSC)no1` (centres undefined): the cytotoxicity at 10 µM is -6.57%.

Regarding `Cn1cc(C(=O)CC2CCCN2C(=O)c2ccncc2F)cn1` (centres undefined), the cytotoxicity at 10 µM is 0.555%.

For the compound `CC(C(=O)N1CCN(c2ncccn2)CC1)n1cncn1` (centres undefined), the cytotoxicity at 10 µM is -1.24%.

Take `CC(=O)N1CCCN(C(=O)C(C)n2cncn2)CC1` (centres undefined): the cytotoxicity at 10 µM is -0.227%.

Take `O=C(c1cccc2c1OCCO2)N1CCCCC1Cn1cccn1` (centres undefined): the cytotoxicity at 10 µM was -4.94%.

`CCOC(=O)N1CCN(Cc2ccc(OCc3nccn3C)cc2)CC1`: the cytotoxicity at 10 µM was -9.34%.

In the case of `CCc1nc(CN2CCN(C(=O)c3cnccn3)CC2)cs1`, the cytotoxicity at 10 µM is -8.92%.

`Cc1ccc(C(=O)Nc2cn[nH]c2)cc1C`: the cytotoxicity at 10 µM amounted to 0.762%.

Consider `CN(CC(=O)N1CCCC1Cn1cccn1)C1CC1` (centres undefined), for which the cytotoxicity at 10 µM was -9.39%.

With `c1cnn(CCN2CCOC(Cn3cncn3)C2)c1` (centres undefined), the cytotoxicity at 10 µM is -0.498%.

In the case of `CC(NC(=O)NCc1cccnc1N1CCCCC1)c1nccs1` (centres undefined), the cytotoxicity at 10 µM was -7.95%.

With `COc1ccc(C(C)N2CCN(Cc3nccn3C)CC2)cc1Cl` (centres undefined), the cytotoxicity at 10 µM is -8.31%.

Consider `Cc1cccnc1CNc1cc(N2CCCC2CO)ncn1` (centres undefined), for which the cytotoxicity at 10 µM is -10.3%.

With `CC(C)(C)c1cn2nc(N3CCCC3Cn3cncn3)sc2n1` (centres undefined), the cytotoxicity at 10 µM was determined as 1.43%.

Consider `Cc1ccc(CN(CCCn2ccnc2)Cc2[nH]cnc2C)s1`, for which the cytotoxicity at 10 µM is -22.8%.

Take `O=C(NC1CCCC1)c1cc(C2CCCNC2)n[nH]1` (centres undefined): the cytotoxicity at 10 µM was determined as 5.27%.

For `O=C(NCc1cncc2c1CCN(Cc1cccc(F)c1)C2)C1CC1`, the cytotoxicity at 10 µM was -8.16%.

Turning to `CN(C)c1ncc(C2Nc3ccccc3C3=NCCCN32)cn1` (centres undefined), the cytotoxicity at 10 µM is -23.2%.

For `O=C(c1ccccc1F)N1C[C@@H]2COC[C@]2(COCc2cccnc2)C1`, the cytotoxicity at 10 µM is 6.27%.

As for `O=C(c1ccc(F)cc1)N1C[C@@H]2OCCN(c3ncccn3)[C@@H]2C1`, the cytotoxicity at 10 µM was -9.55%.

In the case of `Cc1ccc(CN2Cc3nnn(C)c3C(COCCN(C)C)C2)s1` (centres undefined), the cytotoxicity at 10 µM is -7.25%.

Consider `O=C(Cc1cccc(F)c1)N1C[C@H]2CN(Cc3ccccn3)C[C@H]2C1`, for which the cytotoxicity at 10 µM is -2.25%.

For the compound `OC(CN1CCN(Cc2cccnc2)CC1)c1cccs1` (centres undefined), the cytotoxicity at 10 µM is -5.62%.

Regarding `CSc1ncc(CN2C[C@@H]3CC[C@H]2CN(C2CCOCC2)C3)cn1`, the cytotoxicity at 10 µM was -0.943%.
